Reference: publication PMC5615865 (Research in Pharmaceutical Sciences, 2017)

How the values were obtained:
Jack bean urease = Jack bean urease (Canavalia ensiformis, UniProt P07374); assay: Urease inhibitory assay; type: biochemical; settings: urea 25 mM, pH 7.4, 37°C, triplicate
Summary of the method: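 Enzyme solution (2 mg/mL stock) was mixed with urea and test compound at various concentrations in 100 mM sodium phosphate, pH 7.4, then incubated 30 min at 37°C. An aliquot was taken into phenol–nitroprusside and alkaline hypochlorite–NaOH reagents and incubated a further 30 min at 37°C, and A625 was read. % inhibition was calculated against the solvent-plus-enzyme control, and IC50 was fitted. Run in triplicate with a hydroxyurea standard.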

[1] = no reference given; cited from earlier work

Sequence of Jack bean urease (P07374 whole entry, looked up): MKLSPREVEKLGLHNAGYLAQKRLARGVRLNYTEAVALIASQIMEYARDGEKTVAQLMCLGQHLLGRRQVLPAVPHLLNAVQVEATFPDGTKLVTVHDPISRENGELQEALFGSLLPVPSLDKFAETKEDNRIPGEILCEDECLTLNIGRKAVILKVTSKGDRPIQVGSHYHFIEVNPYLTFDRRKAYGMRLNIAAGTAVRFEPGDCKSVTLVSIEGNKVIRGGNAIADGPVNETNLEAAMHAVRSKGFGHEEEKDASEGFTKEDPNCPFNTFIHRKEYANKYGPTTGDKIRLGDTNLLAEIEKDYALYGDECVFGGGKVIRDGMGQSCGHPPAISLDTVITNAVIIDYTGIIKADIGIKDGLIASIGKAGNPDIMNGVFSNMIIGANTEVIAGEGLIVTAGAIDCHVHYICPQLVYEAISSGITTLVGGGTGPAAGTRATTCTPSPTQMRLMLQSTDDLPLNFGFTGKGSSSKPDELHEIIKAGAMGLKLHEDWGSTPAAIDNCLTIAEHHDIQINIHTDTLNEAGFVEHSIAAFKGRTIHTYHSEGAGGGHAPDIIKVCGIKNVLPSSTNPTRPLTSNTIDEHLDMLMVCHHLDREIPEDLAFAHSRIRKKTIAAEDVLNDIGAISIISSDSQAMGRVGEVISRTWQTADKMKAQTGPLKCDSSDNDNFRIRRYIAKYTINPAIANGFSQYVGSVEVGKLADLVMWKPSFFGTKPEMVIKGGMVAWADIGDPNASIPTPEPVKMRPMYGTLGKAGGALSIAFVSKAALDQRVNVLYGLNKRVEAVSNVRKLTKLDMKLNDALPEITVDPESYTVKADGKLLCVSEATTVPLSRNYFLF

Row | SMILES | IC50 (Jack bean urease) [µM] | pKa [1]
1 | NC(=O)NO [hydroxyurea] | 100 | 
2 | COC(=O)CC(C)=O [methyl acetoacetate] |  | 11.0
